Active and inactive are the calls of the source. The calls are words filed in the database; no cut-off is given here.
Experiments:
[1] = Cmax in Sprague-Dawley rat at 0.1 mg/kg, po qd administered via gavage measured on day 11 by LC-MS/MS analysis; assay type: ADME, organism-based; parameters: dose 0.1 mg/kg, route oral; conditions: in vivo
Canis familiaris [2] = assay: Drug metabolism in dog assessed as taurine conjugated metabolite formation at 0.5 mg/kg, iv or 2 mg/kg, po administered via gavage by LC-MS/MS analysis; assay type: ADME, organism-based, Canis lupus familiaris; conditions: in vivo
Outline: (§1)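 Plasma samples were taken from the dog PK studies. The IV solution was 20% PEG300, 5% solutol and 75% carbonate buffer pH = 8. The PO suspension was 0.5% methylcellulose, 0.5% Tween80 and 99% water. Samples were screened for taurine- and glycine-conjugated metabolites and for the acylglucuronide.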

[3] = AUC (0 to 24 hrs) in Sprague-Dawley rat at 3 mg/kg, po qd administered via gavage measured on day 1 by LC-MS/MS analysis; assay type: ADME, organism-based; parameters: time < 24 hr, dose 3 mg/kg, route oral; conditions: in vivo
Canis familiaris [4] = assay: Drug metabolism in dog assessed as glycine conjugated metabolite formation at 0.5 mg/kg, iv or 2 mg/kg, po administered via gavage by LC-MS/MS analysis; assay type: ADME, organism-based, Canis lupus familiaris; conditions: in vivo; outline: as §1
Rattus norvegicus [5] = assay: In vivo agonist activity at FXR in po dosed Sprague-Dawley rat assessed as induction of SHP mRNA level in ileum administered as single dose measured 7 hrs post dose by qPCR analysis; assay type: functional, organism-based
[6] = Dissociation constant, pKa of compound; assay type: physicochemical
[7] = Cmax in rat at 1 mg/kg, po administered via gavage by LC-MS/MS analysis; assay type: ADME, organism-based; parameters: dose 1 mg/kg, route oral; conditions: in vivo
Outline: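 Single oral dose given as a suspension in 0.5% methylcellulose, 0.5% Tween80 and 99% water. Doses were 10 mg/kg in mouse, 1 mg/kg in rat and 2 mg/kg in dog.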

Rattus norvegicus [8] = assay: In vivo agonist activity at FXR in Sprague-Dawley rat assessed as downregulation of CYP8B1 mRNA level in liver at 0.003 mg/kg, po qd for 14 days measured 7 hrs post last dose on day 14 by qPCR analysis; assay type: functional, organism-based
Rattus norvegicus [9] = assay: In vivo agonist activity at FXR in po dosed Sprague-Dawley rat assessed as induction of FGF15 protein level in plasma administered once daily for 14 days measured 7 hrs post last dose on day 14; assay type: functional, organism-based
[10] = biological target: T1, G-protein coupled bile acid receptor 1 (Homo sapiens, UniProt Q8TDU6); assay: Agonist activity at human TGR5
T1 sequence (Q8TDU6 whole entry): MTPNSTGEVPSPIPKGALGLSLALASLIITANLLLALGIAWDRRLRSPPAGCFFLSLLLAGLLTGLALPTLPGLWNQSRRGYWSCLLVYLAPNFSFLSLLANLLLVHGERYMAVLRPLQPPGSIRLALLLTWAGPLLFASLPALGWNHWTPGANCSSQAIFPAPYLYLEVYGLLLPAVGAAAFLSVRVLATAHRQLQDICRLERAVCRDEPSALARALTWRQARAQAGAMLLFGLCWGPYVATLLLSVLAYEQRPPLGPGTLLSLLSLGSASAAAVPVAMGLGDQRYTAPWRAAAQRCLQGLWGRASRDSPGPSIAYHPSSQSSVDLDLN

Rattus norvegicus [11] = assay: In vivo agonist activity at FXR in po dosed Sprague-Dawley rat assessed as induction of FGF15 protein level in plasma administered once daily for 14 days measured 24 hrs post last dose on day 14; assay type: functional, organism-based
[12] = Drug uptake in Sprague-Dawley rat liver at 3 mg/kg, po qd administered via gavage measured 1 hr post last dose on day 14 by LC-MS/MS analysis; assay type: ADME, organism-based; conditions: read-out: Drug uptake
Outline: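 Drug concentration in liver was quantified from tissue homogenates, so these are total levels. Unbound liver concentration was not determined.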

Q: For O=C(O)c1cc(F)c2nc(N3C4CCC3CC(OCc3c(-c5ccccc5OC(F)(F)F)noc3C3CC3)C4)sc2c1 (configuration not stated), which Cmax [1] is on record?
A: 7.1 nM

Q: And the Drug metabolism (Canis familiaris [2])?
A: Metabolite_Notdetected

Q: And the AUC(0-t) at 24 h [3]?
A: 1.34 µM·h

Q: And the Drug metabolism (Canis familiaris [4])?
A: Metabolite_Notdetected

Q: What about the Activity (Rattus norvegicus [5]) of the same compound?
A: Dose-dependent effect

Q: And the pKa [6]?
A: 4

Q: And the Cmax [7]?
A: 53 nM

Q: What about the Activity (Rattus norvegicus [8]) of the same compound?
A: Active

Q: What about the Activity (Rattus norvegicus [9]) of the same compound?
A: Dose-dependent effect

Q: What about the EC50 [10] of the same compound?
A: > 10 µM

Q: What about the Activity (Rattus norvegicus [11]) of the same compound?
A: inactive

Q: And the concentration at 1 h [12]?
A: 872 nM

From ChEMBL document CHEMBL4028903 (J Med Chem, 2017)
